Experimental data taken from ChEMBL document CHEMBL4513216, “Probing the Open Global Health Chemical Diversity Library for Multistage-Active Starting Points for Next-Generation Antimalarials” (ACS Infect Dis, 2020).

Assay: Toxicity liver stage against HepG2, at 10uM
Format: cell-based
Parameters: test concentration 10 uM, cell line HepG2-A16-CD81EGFP
Settings: human, HepG2-A16-CD81EGFP cells; read-out: INHIBITION
Outline: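 Uninfected HepG2-A16-CD81EGFP cells, 3 × 10^3 per well, 1536-well, plated on prespotted compound at 10 μM final, parasite-free screening media added to match infected plates; puromycin 10 μM positive, DMSO 0.5% negative; run in parallel with 48 h PbLuc assay at 37 °C, 5% CO2; viability by CellTiter-Glo luminescence, normalized to controls.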

SMILES | cytotoxicity at 10 µM [%]
COc1ccccc1CNc1ccc2nncn2n1 | 10.4
CCSc1nnc(N2CCN(c3ccccc3)CC2)s1 | -6.67
CN1CCC(CNC(=O)NCc2ccc(F)cc2)CC1 | -10.1
O=C(CCCc1ccccc1)Nc1cnc(N2CCOCC2)nc1 | -13.9
O=C(C[C@@H]1COC[C@H]2CN(Cc3ccsc3)C[C@@H]12)N1CCCC1 | 1.64
CCOC1CC2(CCN(C(C)=O)CC2)c2cc(F)ccc21 (configuration not stated) | -143
COCC1c2nnn(CC3CC3)c2CCN1C(=O)c1cnccn1 (configuration not stated) | -140
CS(=O)(=O)NC[C@@H]1OC[C@H]2CN(C(=O)c3ccccc3)CC[C@H]21 | 10.3
COc1cccc2c1ccn2CCNC(=O)C(C)C | 5.66
Cc1nc(-c2ccccc2F)sc1C(=O)N1CCN(C)CC1 | 21
CC[C@H](C)[C@H](NC(=O)Cc1csc(-c2cccc(Cl)c2)n1)C(=O)O | -7.48
O=C(NCc1ccccc1)N1CCC2(CC(=O)N(c3ccsc3)C2)C1 (configuration not stated) | -9.64
Cc1nn(C)c2c(NCc3cccnc3)nc(C(C)C)nc12 | 10.5
NC(=O)c1cc(CC2CCCN(c3cnccn3)C2)ncn1 (configuration not stated) | -1.15
CC(=O)N1CCCC(Cc2cnc(-n3ccnc3)cn2)C1 (configuration not stated) | -21.7
O=C(c1cncnc1)N1Cc2ccccc2OC2(CCOCC2)C1 | -8.46
CS(=O)(=O)c1ccc(NC(=O)NC2(c3cccc(F)c3)CC2)cc1 | 2.93
COCCN(C)C(=O)Nc1cc2c(cc1SC)OCCO2 | 4.69
CC(CN1CCOCC1)NC(=O)N1CCN(S(C)(=O)=O)CC1 (configuration not stated) | 0.243
Cc1noc(CNC(=O)NCCc2ccc(Cl)cc2)n1 | 6.93
CCc1cc(=O)[nH]c(-c2ccc(NC(C)CN3CCOCC3)nc2)n1 (configuration not stated) | -145
N#CC1COCCN1S(=O)(=O)c1ccc2ccccc2c1 (configuration not stated) | 6.45
O=C(CCSc1ccc(F)cc1)N1CCN(c2cnccn2)CC1 | -42.8

SMILES | cytotoxicity at 10 µM [%]
CC(C)C(=O)NS(=O)(=O)CCc1ccccc1 | 0.67
CSc1cc(CNC(=O)CCOc2ccccc2C)ccn1 | 6.72
O=C(CNC(=O)Nc1cccc(-c2nccs2)c1)NCCO | -2.77
Cc1ccc(-c2cnc(CCC(=O)NCCN3CCOCC3)o2)cc1C | 7.36
NC(=O)CCn1ccc(NC(=O)c2ccc(OCC3CC3)cc2)n1 | 5.48
COCc1ccccc1NC(=O)NC(C)c1ccc(C)o1 (configuration not stated) | 0.205
N#Cc1ccnc(N2CCN(CC(O)c3ccc(F)cc3F)CC2)c1 (configuration not stated) | -0.626
O=C(CS(=O)(=O)C1CCCC1)NC(c1ccc(F)cc1)C1CC1 (configuration not stated) | -159
c1ccc(OCCNC2CCN(c3ncccn3)CC2)cc1 | 1.85
O=C(Cc1csc(N2CCNC2=O)n1)NC(c1ccccc1)C1CC1 (configuration not stated) | -136
CC(C)NC(=O)C1CCN(Cn2ccc(-c3ccc(F)cc3)n2)CC1 | 7.07
FC(F)(F)c1ccnc(N2CCCOCC2)c1 | -1.41
O=C(CNC(=O)C1CC1)NCCOc1cccc(Cl)c1Cl | 5.04
CN1CCN(c2ccc(F)cc2NC(=O)NCC[S+](C)[O-])CC1 (configuration not stated) | -10.7
Clc1nc2ccccn2c1CNCC1CN(C2CC2)CCO1 (configuration not stated) | -3.06
COc1ccc(C2CCN(C(=O)c3ncccc3OC(C)C)C2)cc1 (configuration not stated) | -6.45
Cc1cccc(C2(CNC(=O)C(C)NC(N)=O)CCCC2)c1 (configuration not stated) | 7.19
COc1cc(C(C#N)NC(=O)CC2=CCCCC2)cc(OC)c1OC (configuration not stated) | 3.2
O=C(CNc1cccc(S(=O)(=O)C(F)F)c1)Nc1ccccc1 | -48.4
CC(=O)c1ccc(CNC(=O)c2cc(C)nn2C)nc1C | 6.21
Cc1nc(CNC(=O)NCC(O)c2cccc(Cl)c2)cs1 (configuration not stated) | -16.1
COc1ccc(F)cc1C(C)NC(=O)Nc1nnc(C)s1 (configuration not stated) | -1.01
CN1CCCCC1c1nc(Cc2cccc(F)c2)no1 (configuration not stated) | -161

SMILES | cytotoxicity at 10 µM [%]
O=C1N(CCc2ccccc2)CCCC12CCN(C(CO)CO)C2 (configuration not stated) | -3.25
CC(C)Cc1noc(CN(C)c2ncccn2)n1 | 5.23
CCCc1n[nH]c(=O)n1Cc1ccc(OC)cc1 | -130
O=C(C1CCOCC1)N1CC[C@@](O)(c2ccccc2)[C@H]2CCCC[C@@H]21 | -8.35
COCCN1CCC(CN(Cc2ccncc2)C2CCCCC2)CC1 | -2.91
CCCOCCN1CCc2[nH]c(-c3ccc(OC)cc3)nc2C1 | -113
CN1CCN(C[C@H]2CC[C@@H](Cc3ccc4c(c3)OCO4)O2)CC1 | -5.13
COCCN(Cc1sccc1C)C(=O)COc1cccnc1 | -138
COc1ccccc1OCCCc1cccc(C#N)n1 | -5.62
Cc1nn2c(N3CCCC(C(N)=O)C3)cc(-c3ccccc3)nc2c1C (configuration not stated) | -4.45
CN(C)C(C(=O)N1CCCN(C(=O)C2CCC2)CC1)c1ccccc1F (configuration not stated) | -2.11
CNC(=O)[C@@H]1C[C@H](N)CN1Cc1cc2cc(C)cc(C)c2[nH]c1=O | -1.72
c1cc(-c2ccc(CN3CCCC4(CCNC4)C3)s2)[nH]n1 (configuration not stated) | -152
CS(=O)(=O)NC1CCN(C(=O)c2cnc(-c3cccnc3)nc2)CC1 | -6.47
O=C1NCCN(CC2CCCCC2)C1CC(=O)N1CCc2n[nH]cc2C1 (configuration not stated) | -3.76
Cc1ccccc1CCC1CCCN(C(=O)Cc2cc(=O)[nH]c(N)n2)C1 (configuration not stated) | 4.6
CC(=O)N1CCc2[nH]cnc2C12CCN(CC1CCOC1)CC2 (configuration not stated) | -8.46
CCC[C@@H]1CN(C(=O)CCc2ccco2)C[C@H]1NS(C)(=O)=O | -3.73
COCCn1ccnc1C1CCCN(C(=O)c2cccnc2SC)C1 (configuration not stated) | -14.2
CCn1ncnc1C(C)Nc1cc(C2CC2)ncn1 (configuration not stated) | 2.33
CSc1ncccc1C(=O)N1CCC2(CC1)OCCCC2O (configuration not stated) | -7.16
Cc1ncccc1OCC(=O)N1CCN[C@H]2CS(=O)(=O)C[C@H]21 | 13.1
Cc1cccc(C(=O)NCc2ccc(CS(N)(=O)=O)cc2)n1 | -1.07

SMILES | cytotoxicity at 10 µM [%]
Cn1cc(CCN2CCOC(CNc3cccnn3)C2)cn1 (configuration not stated) | 2.11
O=S1(=O)CCC(N(Cc2nc3ccccc3o2)Cc2cccs2)C1 (configuration not stated) | -3.08
Cn1ccnc1C(NCc1ccc(Br)cc1)c1ccccc1 (configuration not stated) | -6.39
CC(C)(C)OC(=O)N1CCC(C(=O)NCCNc2ncccn2)CC1 | -10.3
O=C(NCCNc1ncccn1)C1CCN(C(=O)N2CCCC2)CC1 | -6.11
CC(O)CN1CCC(CNCc2ccccc2F)CC1 (configuration not stated) | -11.4
Cc1noc(C2CCN(C(=O)c3ccc(C(F)(F)F)nc3)CC2)n1 | -6.16
CC(C)(C)c1n[nH]c(C2CN(C(=O)CCc3cccs3)CCO2)n1 (configuration not stated) | -10.6
Cc1nnc2n1CCN(C(=O)c1cc(Cl)c(Br)[nH]1)C2 | -4.31
O=C(COCC1CC1)Nc1ncn(CC(=O)N2CCCCCC2)n1 | -11.9
OC(CN1CCC(c2ccn[nH]2)CC1)c1cccc(C(F)(F)F)c1 (configuration not stated) | -12.1
Cc1cnn(CC2CCCN2C(=O)c2ccccc2-n2cnnn2)c1 (configuration not stated) | -35.7
Cc1cccc(-n2ncc(C(=O)NCC3CCS(=O)(=O)C3)c2C)c1 (configuration not stated) | -20.3
COCCCNC(=O)c1c(C)noc1C(C)C | -28.2
CCOc1ncccc1CNC(=O)Nc1ccc(CC)cc1 | -23.7
O=C(CCOc1ccccc1Cl)N1CCN(c2cnccn2)CC1 | -29.2
Cc1nnc(CN2CCN(C(C)c3nc(C4CC4)no3)CC2)o1 (configuration not stated) | -10.3
O=c1n(CCSCc2ccccc2Br)nc2ccccn12 | -3.95
Cc1ccc(NC2CCN(C(=O)c3ccc(Cl)o3)CC2)nn1 | -0.961
Cc1cc(CC(=O)NCc2ccnc(OCC(F)(F)F)c2)no1 | -2.17
CNc1nc(CNC(=O)Nc2ccccc2-c2noc(C)n2)cs1 | -6.56
CC(C)c1nc(CN2CCCN(Cc3nnc(C4CC4)o3)CC2)no1 | -0.794
CC(NC(N)=O)C(=O)N1CCCN(Cc2nccn2C(C)C)CC1 (configuration not stated) | 1.95

SMILES | cytotoxicity at 10 µM [%]
N#CC1(C(=O)NCC2CCC3(CCNCC3)O2)CC1 (configuration not stated) | -5.22
Cc1ccc(CN2CCOCC3(CCN(Cc4cccs4)C3)C2)o1 (configuration not stated) | -5.61
O=C(c1cccnc1)N1CCCC2(CCN(c3ccsc3)C2=O)C1 (configuration not stated) | -1.29
Cn1cccc1C(=O)N1CCN(Cc2ccncc2)c2ncccc2C1 | -0.395
COCCN1CC[C@]2(CN(Cc3cccnc3)C[C@H]2C)C1=O | -4.66
c1cnc(N2CC[C@@H]3CN(Cc4ccncc4)CCO[C@@H]3C2)nc1 | 5.53
Cc1nc(CN2CCc3ncnc(C4CCOC4)c3CC2)cs1 (configuration not stated) | 3.05
Cc1nc(CO[C@@H]2CN(Cc3cccs3)[C@@H]3COC[C@@H]32)cs1 | -0.646
Cc1nnc(N2CCCC3(CN(c4ccccn4)CCO3)C2)o1 (configuration not stated) | -98.8
Cc1ccc(C2(CN3CCN(Cc4cncn4C)CC3)CC2)cc1 | -13.1
c1ccc(OCC2CC3(CCN(c4ncccn4)CC3)CO2)nc1 (configuration not stated) | 0.485
COCCN1CCC2(CC1)CN(C(C)=O)c1ccc(C)cc12 | 3.77
COc1ccccc1-c1c[nH]c(C2CCCN2)n1 (configuration not stated) | 0.276
O=C1COC2(CCN(CC3CC3)CC2)CN1c1cncnc1 | -1.87
O=C(O)c1c(-c2cccnc2)ncc2c1CCN(Cc1ccccn1)C2 | -1.43
O=C(NC[C@]12COC[C@H]1CN(Cc1cccnc1)C2)c1ccsc1 | 2.95
CC(C)n1nc(Cn2cccn2)c2c1CN(C1CCOCC1)C2 | 6.98
Cc1ncnc2c1CCN(Cc1cccs1)CC2 | 1.17
CCCS(=O)(=O)N1C[C@@H]2CN(Cc3ccco3)CCO[C@@H]2C1 | -142
COc1cccc(-n2cc3[nH]c(=O)n(C(C)C)n3c2=O)c1 | -7.32
